According to paper PMC11542726 (Methods in enzymology, 2024):
“Also recorded” adds a separate entry of the source.

Assays:
Crk SH2 [1] = experiment: FP competition assay: unlabeled peptides vs FAM-DVpYDVPP; format: binding, mouse Crk protein 1 – 118 identical to human CRK protein; conditions: 4 nM FAM-labeled phosphorylated peptide, 150 nM Crk SH2, unlabeled competitor peptides; data not shown
How it was run: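 Polarization is read as mP values. For each unlabeled peptide, the concentration giving 50% displacement of the FAM probe is obtained by non-linear regression.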

Crk SH2 [2] = experiment: Differential scanning fluorimetry; format: binding, mouse Crk protein 1 – 118 identical to human CRK protein; conditions: 10 μM Crk SH2, 10X SYPRO Orange, peptides 0-300 μM, 50 mM HEPES, pH 7.5, 150 mM NaCl; 25 to 95°C at 0.2°C/s; Figure 6B
How it was run: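 Before dye addition, Crk SH2 (10 μM final) is preincubated with peptides, dispensed from DMSO or buffer, for 30 min at room temperature. SYPRO Orange is then added and samples are melted. Tm is taken from the fluorescence curve or its first derivative as the half-unfolded point. ΔTm is the change in Tm on ligand binding. A DMSO series of 0–2% was also run.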

Crk SH2 [3] = experiment: Fluorescence polarization; format: mouse Crk protein 1 – 118 identical to human CRK protein; conditions: direct binding; various concentrations of FAM-conjugated peptides titrated into 4 nM Crk SH2, 20 mM HEPES pH 7.5, 0.025% Triton X-100; 384-well, 480-nm excitation, 535-nm emission; repeated at least three times; Figure 6A
Crk SH2 vs CrkL SH2 = experiment: Comparison of affinity of FAM-DVpYDVPP for Crk SH2 vs CrkL SH2; format: binding, mouse; conditions: comparison in words; assay and values not given

Competition of binding of Crk SH2 with FAM-DVpYDVPP (Crk SH2 [1])	Substance	Shift of thermal unfolding curve / Tm (Crk SH2 [2])	Increase in FP / polarization (mP) (Crk SH2 [3])	Relative affinity, Crk SH2 vs CrkL SH2 (Crk SH2 vs CrkL SH2)
much less significantly	DVFDVPP-OH	–	–	–
much less significantly	DVYDVPP	no significant shift in Tm was observed; also recorded: no significant binding	–	–
–	FAM-DVYDVPP	–	no significant increase in FP is observed; also recorded: No polarization is detected	–
–	FAM-DVpYDVPP	–	a significant increase in FP is measured	Crk SH2 showed a higher affinity

Substance	Competition of binding of Crk SH2 with FAM-DVpYDVPP (Crk SH2 [1])	Shift of thermal unfolding curve / Tm (Crk SH2 [2])	Increase in FP / polarization (mP) (Crk SH2 [3])	Relative affinity, Crk SH2 vs CrkL SH2 (Crk SH2 vs CrkL SH2)
DVpYDVPP-OH	effectively competed out	shift to the right; also recorded: unfolding curves shifted	–	–
